In brackets after ≈: the same amount, converted by molar mass. Activity calls are given as the source filed them. The calls are words filed in the database; no cut-off is given here.
Legend:
Bacillus subtilis [1] = experiment: Antimicrobial activity against Bacillus subtilis at 1 ug; format: functional, organism-based
Method in brief: (§1)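 Direct bioautography: each compound is spotted onto TLC plates and the solvent evaporated. The test organism is then grown directly on the plate. Growth inhibition is scored at the spot as active (+) or very active (++). Where a number is given, it is the radius in mm of the inhibition zone around the spot.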

Escherichia coli [2] = experiment: Antimicrobial activity against Escherichia coli at 0.1 ug; format: functional, organism-based; method in brief: as §1
Penicillium oxalicum [3] = experiment: Antimicrobial activity against Penicillium oxalicum at 5 ug; format: functional; details: for zone of inhibition at 5 µg/disc: read-out: IZ; method in brief: as §1
Micrococcus luteus [4] = experiment: Antimicrobial activity against Micrococcus luteus at 0.1 ug; format: functional, organism-based; method in brief: as §1
Bacillus subtilis [5] = experiment: Antimicrobial activity against Bacillus subtilis at 5 ug; format: functional, organism-based; method in brief: as §1
Escherichia coli [6] = experiment: Antimicrobial activity against Escherichia coli at 1 ug; format: functional, organism-based; method in brief: as §1
Micrococcus luteus [7] = experiment: Antimicrobial activity against Micrococcus luteus at 5 ug; format: functional, organism-based; method in brief: as §1
Bacillus subtilis [8] = experiment: Antimicrobial activity against Bacillus subtilis at 0.1 ug; format: functional, organism-based; method in brief: as §1
KB [9] = experiment: Cytotoxicity against vinblastine-resistant human KB cells; format: functional; details: read-out: ED50 (the source's name)
Method in brief: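 The vinblastine-resistant KB-V1 line was tested both with and without added vinblastine in the cultured tumour-cell cytotoxicity panel. Results are reported as ED50.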

Bacillus subtilis [10] = experiment: Antimicrobial activity against Bacillus subtilis at 10 ug; format: functional, organism-based; method in brief: as §1
ZR-75-1 = experiment: Cytotoxicity against human ZR-75-1 cells; format: functional; details: read-out: ED50 (the source's name)
Escherichia coli [11] = experiment: Antimicrobial activity against Escherichia coli at 10 ug; format: functional, organism-based; method in brief: as §1
Plasmodium falciparum [12] = experiment: Antimalarial activity against chloroquine-sensitive Plasmodium falciparum D6 at 10 ug/ml; format: functional
Lu1 = experiment: Cytotoxicity against human Lu1 cells; format: functional; details: read-out: ED50 (the source's name)
[13] = biological target: Human immunodeficiency virus type 1 reverse transcriptase (Human immunodeficiency virus 1) (UniProt Q72547); experiment: Inhibition of HIV1 RT at 200 uM
Method in brief: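 HIV-1 reverse transcriptase inhibition was measured in an ELISA-based system.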

KB [14] = experiment: Cytotoxicity against human KB cells; format: functional; details: read-out: ED50 (the source's name)
Escherichia coli [15] = experiment: Antimicrobial activity against Escherichia coli at 5 ug; format: functional, organism-based; method in brief: as §1
Penicillium oxalicum [16] = experiment: Antimicrobial activity against Penicillium oxalicum at 0.1 ug; format: functional; details: for zone of inhibition at 0.1 µg/disc: read-out: IZ; method in brief: as §1
LNCaP = experiment: Cytotoxicity against human LNCAP cells; format: functional; details: read-out: ED50 (the source's name)
KB [17] = experiment: Cytotoxicity against vinblastine-sensitive human KB cells; format: functional; details: read-out: ED50 (the source's name)
Penicillium oxalicum [18] = experiment: Antimicrobial activity against Penicillium oxalicum at 10 ug; format: functional; details: for zone of inhibition at 10 µg/disc: read-out: IZ; method in brief: as §1
Micrococcus luteus [19] = experiment: Antimicrobial activity against Micrococcus luteus at 10 ug; format: functional, organism-based; method in brief: as §1
Penicillium oxalicum [20] = experiment: Antimicrobial activity against Penicillium oxalicum at 1 ug; format: functional; details: for zone of inhibition at 1 µg/disc: read-out: IZ; method in brief: as §1
Micrococcus luteus [21] = experiment: Antimicrobial activity against Micrococcus luteus at 1 ug; format: functional, organism-based; method in brief: as §1
[22] = Inhibition of TK assessed as residual activity at 200 ug/ml
Method in brief: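 The enzyme was tyrosine kinase p56lck, with test compounds at 200 μg/mL. The read-out is the remaining enzyme activity.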

[23] = Inhibition of PKC
Penicillium oxalicum [24] = experiment: Antimicrobial activity against Penicillium oxalicum at 0.01 ug; format: functional; method in brief: as §1
Plasmodium falciparum [25] = experiment: Antimalarial activity against chloroquine-sensitive Plasmodium falciparum D6; format: functional, organism-based
Method in brief: (§2)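 In vitro growth inhibition of Plasmodium falciparum clones D6 (chloroquine-sensitive) and W2 (chloroquine-resistant); IC50 reported in μg/mL.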

Plasmodium falciparum [26] = experiment: Antimalarial activity against chloroquine-resistant Plasmodium falciparum W2; format: functional, organism-based; method in brief: as §2
[27] = Selectivity index, ratio of IC50 for human KB cells to IC50 for Plasmodium falciparum D6; format: toxicity, cell-based; details: KB cells versus Plasmodium falciparum D6, read-out: Ratio IC50
Method in brief: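 Plasmodium falciparum clones were assayed in vitro: D6 (chloroquine-sensitive) and W2 (chloroquine-resistant). IC50 is in μg/mL. The selectivity index is the ratio of the antimalarial to the cytotoxic activity.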

| SMILES | Activity (Bacillus subtilis [1]) | Activity (Escherichia coli [2]) | Activity (Micrococcus luteus [4]) | Activity (Bacillus subtilis [5]) | Activity (Escherichia coli [6]) | Activity (Micrococcus luteus [7]) | Activity (Bacillus subtilis [8]) | EC50 (KB [9]) [mg/L] | Activity (Bacillus subtilis [10]) | EC50 (ZR-75-1) [mg/L] | Activity (Escherichia coli [11]) | EC50 (Lu1) [mg/L] | EC50 (KB [14]) [mg/L] | Activity (Escherichia coli [15]) | Activity (Penicillium oxalicum [16]) | Activity (Micrococcus luteus [19]) | Activity (Micrococcus luteus [21]) | zone of inhibition at 5 µg/disc (Penicillium oxalicum [3]) [mm] | zone of inhibition at 10 µg/disc (Penicillium oxalicum [18]) [mm] | zone of inhibition at 1 µg/disc (Penicillium oxalicum [20]) [mm] | other results |
| --- | --- | --- | --- | --- | --- | --- | --- | --- | --- | --- | --- | --- | --- | --- | --- | --- | --- | --- | --- | --- | --- |
| CCCCC1=C(Br)C(OC)(C(Br)Br)OC1=O (centres undefined) | inactive | inactive | inactive | inactive | Active | Active | inactive | 8 (≈ 19 µM) | inactive | 6.7 (≈ 15.9 µM) | Active | > 20 | 7.6 (≈ 18.1 µM) | Active | inactive | Active | Active |  |  |  | Activity (Penicillium oxalicum [3]): inactive; Activity (Plasmodium falciparum [12]): >50%; Activity [13]: inactive; EC50 (LNCaP): 6.6 mg/L (≈ 15.7 µM); EC50 (KB [17]): 10.5 mg/L (≈ 24.9 µM); Activity (Penicillium oxalicum [18]): inactive; Activity (Penicillium oxalicum [20]): inactive |
| CCC[C@@H](OC(C)=O)C1=C(Br)[C@@](C)(OC)OC1=O | inactive | inactive | inactive | inactive | inactive | Active | inactive | 2.8 (≈ 8.72 µM) | inactive | 2.4 (≈ 7.47 µM) | inactive | > 20 | 5.4 (≈ 16.8 µM) | inactive | inactive | Active | Active | 6 | 8 | 3 | Activity (Plasmodium falciparum [12]): >50%; Activity [13]: inactive; EC50 (LNCaP): 1.7 mg/L (≈ 5.29 µM); EC50 (KB [17]): 10.7 mg/L (≈ 33.3 µM) |
| CCC[C@@H](O)C1=C(Br)[C@](CI)(OC)OC1=O | inactive | inactive | inactive | inactive | inactive | Active | inactive | > 20 | Active | 6.4 (≈ 15.8 µM) | Active | > 20 | > 20 | Active | inactive | Active | inactive | 6 | 6 | 2 | Activity (Plasmodium falciparum [12]): >50%; Activity [13]: inactive; Activity [22]: 55.7%; EC50 (LNCaP): 9.1 mg/L (≈ 22.5 µM); EC50 (KB [17]): > 20 mg/L |
| CCC[C@@H](O)C1=C(Br)[C@@](CI)(OC)OC1=O | inactive | inactive | inactive | Active | inactive | Active | inactive |  | Active |  | Active |  |  | Active | inactive | Active | inactive | 16 | 14 | 10 | Activity [22]: 77.2% |
| CCC[C@@H](O)C1=C(Br)/C(=C\Cl)OC1=O |  |  |  |  |  |  |  |  |  |  |  |  |  |  |  |  |  |  |  |  | Activity [22]: 1.6% |
| CCC[C@@H](OC(C)=O)C1=C(Br)[C@](C)(OC)OC1=O | inactive | inactive | inactive | Active | inactive | Active | inactive | 4.7 (≈ 14.6 µM) | Active | 4 (≈ 12.5 µM) | inactive | > 20 | 3.9 (≈ 12.1 µM) | inactive | inactive | Active | inactive | 12 | 16 | 8 | Activity (Plasmodium falciparum [12]): >50%; Activity [13]: inactive; Activity [22]: 86%; EC50 (LNCaP): 3.6 mg/L (≈ 11.2 µM); EC50 (KB [17]): 5.6 mg/L (≈ 17.4 µM) |
| CCN(CC)CCCC(C)Nc1ccnc2cc(Cl)ccc12 (centres undefined) [CHLOROQUINE] |  |  |  |  |  |  |  |  |  |  |  |  | 17.4 (≈ 54.4 µM) |  |  |  |  |  |  |  |  |
| CCCCCCCC/C=C(\Br)C(O)C(Br)Br (centres undefined) | inactive | inactive |  | Active | inactive | Active |  |  | Active |  | Active |  |  | inactive | inactive | Active | inactive | 8 | 8 | 5 | IC50 [23]: ≥ 200 µM; Activity (Penicillium oxalicum [24]): inactive |
| CCC[C@@H](OC(C)=O)C1=C(Br)/C(=C\Br)OC1=O [ACETOXYFIMBROLIDE] | Active | inactive | Active | Active | inactive | Active | inactive |  | Active |  | inactive |  |  | inactive |  | Active | Active | 22 | 18 | 14 | Activity (Penicillium oxalicum [24]): inactive; zone of inhibition at 0.1 µg/disc (Penicillium oxalicum [16]): 6 mm |
| CCC[C@@H](O)C1=C(Br)/C(=C\Br)OC1=O [HYDROXYFIMBROLIDE] | Active |  | inactive | Active | Active | Active | Active | 1.1 (≈ 3.37 µM) | Active | 0.3 (≈ 0.92 µM) | Active | 0.6 (≈ 1.84 µM) | 0.5 (≈ 1.53 µM) | Active |  | Active | Active | 31 | 28 | 21 | Activity (Penicillium oxalicum [24]): inactive; Activity (Plasmodium falciparum [12]): >50%; Activity [13]: inactive; zone of inhibition at 0.1 µg/disc (Penicillium oxalicum [16]): 6 mm; EC50 (LNCaP): < 0.1 mg/L; EC50 (KB [17]): 0.2 mg/L (≈ 0.614 µM) |
| CCC[C@@H](OC(C)=O)C1=C(Br)[C@](OC)(C(Br)Br)OC1=O | inactive | inactive | inactive | inactive | inactive | inactive | inactive | 6.1 (≈ 12.7 µM) | inactive | 3.8 (≈ 7.93 µM) | inactive | > 20 | 6.1 (≈ 12.7 µM) | inactive | inactive | inactive | inactive | 8 | 9 | 4 | IC50 (Plasmodium falciparum [25]): 3.8 mg/L (≈ 7.93 µM); IC50 (Plasmodium falciparum [26]): > 10 mg/L; selectivity ratio [27]: 2; Activity [13]: inactive; Activity [22]: 87.5%; EC50 (LNCaP): 4.5 mg/L (≈ 9.4 µM); EC50 (KB [17]): 5.3 mg/L (≈ 11.1 µM) |
| CCC[C@@H](O)C1=C(Br)/C(=C\I)OC1=O |  |  |  |  |  |  |  |  |  |  |  |  |  |  |  |  |  |  |  |  | Activity [22]: 5.8% |
| CCC[C@@H](OC(C)=O)C1=C(Br)[C@@](OC)(C(Br)Br)OC1=O | inactive | inactive | inactive | Active | inactive | Active | inactive | 6.2 (≈ 12.9 µM) | Active | 2.8 (≈ 5.85 µM) | inactive | > 20 | 4.1 (≈ 8.56 µM) | inactive | inactive | Active | inactive | 14 | 16 | 6 | IC50 (Plasmodium falciparum [25]): 5 mg/L (≈ 10.4 µM); IC50 (Plasmodium falciparum [26]): > 10 mg/L; selectivity ratio [27]: 1; Activity [13]: inactive; Activity [22]: 22.7%; EC50 (LNCaP): 3.6 mg/L (≈ 7.52 µM); EC50 (KB [17]): 3.9 mg/L (≈ 8.14 µM) |
